Redox H2O2 prof: compounds producing H2O2 with reducing agent – biochemical, NIH compound library profiling, artefact control for MLSCN library redox annotation, primary screen; DTT-dependent redox cycling H2O2, phenol red/HRP absorbance; 100% = 100 µM peroxide control, 0% = buffer; activation, % at 10 µM; 0.03% of 200,000 active;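 active = activation of at least 50% relative to the plate's high and low controls in the primary single-dose screen; inactive = activation below 50%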;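 also: compound incubated with DTT at 0.8 mM final as the reducing agent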
SUMO HTRF inh: inhibitors of human SUMOylation (UBC9). P63279. HTRF SUMOylation assay, SAE1/SAE2 + UBC9, in vitro. inhibition, % at 35 µM. 0.36% of 290,000 active; in the data active = inhibition above about 50%, passing the limit was not always enough
HKDC1 inh: inhibitors of human hexokinase HKDC1; Q2TB90; recombinant HKDC1, G6PDH/diaphorase resazurin coupled fluorescence; inhibition, % at 20 µM; 0.16% of 340,000 active;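 active = inhibition above about 35% when tested at 20 µM, limit read from the data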
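Material – in-house recombinant HK5 (HKDC1) enzyme · Quantity – HKDC1 at 5 µg/mL · Buffer or medium – pH 8.0 Tris buffer with 10 mM MgCl2 · Reagent – glucose with 1 mM ATP · Dosing – single 20 µM dose · Times – reaction time 90 min, room temperature, protected from light · Technique – resorufin fluorescence at 613 nm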
Apaf-1 inh: blocks human Apaf-1 apoptosome activity. reconstituted apoptosome caspase-3 activity, DEVD-Rh110 fluorescence. 0.71% of 330,000 active. inhibition, % at 20 µM. O14727; active = inhibition of at least 40% at 20 µM
Target sequence (O14727 whole entry, looked up): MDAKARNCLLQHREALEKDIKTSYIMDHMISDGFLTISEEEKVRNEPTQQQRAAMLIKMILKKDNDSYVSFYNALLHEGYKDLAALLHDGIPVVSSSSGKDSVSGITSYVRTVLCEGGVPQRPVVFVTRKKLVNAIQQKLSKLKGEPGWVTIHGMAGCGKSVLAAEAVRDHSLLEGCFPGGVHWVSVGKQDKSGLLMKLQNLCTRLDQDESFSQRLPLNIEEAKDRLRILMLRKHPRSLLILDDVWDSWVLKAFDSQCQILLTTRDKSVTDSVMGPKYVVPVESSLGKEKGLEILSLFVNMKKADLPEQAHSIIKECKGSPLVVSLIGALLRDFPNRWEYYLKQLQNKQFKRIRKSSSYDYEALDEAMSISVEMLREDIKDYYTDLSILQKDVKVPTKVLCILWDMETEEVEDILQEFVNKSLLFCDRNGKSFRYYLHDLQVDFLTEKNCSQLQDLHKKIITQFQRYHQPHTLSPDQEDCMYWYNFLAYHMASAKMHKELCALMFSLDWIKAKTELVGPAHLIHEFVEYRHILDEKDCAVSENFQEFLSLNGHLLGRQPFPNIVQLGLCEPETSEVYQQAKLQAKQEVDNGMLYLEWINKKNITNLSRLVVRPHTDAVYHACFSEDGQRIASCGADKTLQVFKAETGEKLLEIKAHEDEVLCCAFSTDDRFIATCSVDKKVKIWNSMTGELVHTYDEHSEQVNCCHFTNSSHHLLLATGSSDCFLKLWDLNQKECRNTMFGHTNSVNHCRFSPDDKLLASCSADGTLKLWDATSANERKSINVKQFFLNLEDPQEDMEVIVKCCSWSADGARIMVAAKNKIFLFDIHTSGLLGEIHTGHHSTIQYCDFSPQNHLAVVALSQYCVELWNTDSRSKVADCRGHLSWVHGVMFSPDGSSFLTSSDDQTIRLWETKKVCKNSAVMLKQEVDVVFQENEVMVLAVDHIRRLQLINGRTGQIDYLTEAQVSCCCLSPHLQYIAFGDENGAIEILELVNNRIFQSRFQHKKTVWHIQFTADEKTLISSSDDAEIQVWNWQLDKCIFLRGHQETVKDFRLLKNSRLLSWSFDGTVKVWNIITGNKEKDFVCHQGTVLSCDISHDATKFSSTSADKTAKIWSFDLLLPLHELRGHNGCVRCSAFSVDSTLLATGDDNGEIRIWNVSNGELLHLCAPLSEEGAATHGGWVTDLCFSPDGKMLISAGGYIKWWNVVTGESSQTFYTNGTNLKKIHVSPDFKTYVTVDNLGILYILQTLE
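Assay system: Apoptosome proteins | Medium: pH 7.5 Hepes buffer with CHAPS, BSA, DTT | Also added: Cytochrome c and DEVD-Rh110 substrate | Times: 30 min plus 50 min, RT | Detection: Rhodamine 110 fluorescence at Ex 480/Em 540 nm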
GSTO1 inh: blocks human GSTO1 in RBBP9 counter-screen. recombinant GSTO1, activity-based probe fluorescence polarization. AID 1974. 1.1% of 300,000 active. inhibition, % at 5.96 µM;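 active = inhibition above the campaign mean inhibition plus 3 SD, cut at about 35% in these data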
GSTO1 confirm: GSTO1 (human) inhibition, confirmation; inhibition, % at 5.96 µM; 54% of 2,400 active; shares compounds with GSTO1 inh; recombinant GSTO1, probe fluorescence polarization;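 active = inhibition above the primary screen's cutoff, its mean inhibition plus 3 SD, cut at about 35% in these data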;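 also: loss of polarization as inhibitors block binding of rhodamine sulfonate ester activity probe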
Apaf-1 inh conf2: Apaf-1 inhibition, single-dose confirmed; shares compounds with Apaf-1 inh; reconstituted apoptosome, caspase-3 DEVD-Rh110 fluorescence; inhibition, % at 20 µM; 25% of 1,800 active;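 active = mean inhibition of at least 40% at 20 µM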
Rh110 quench: Rh110 signal interference in Apaf-1 inhibitor counter-screen; shares compounds with Apaf-1 inh; Rh110 fluorescence interference, quenched caspase reaction; 1,800 tested, under 10 active; activation (fluorescence interference), % at 20 µM;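 active = signal rise of 40% or more at 20 µM, treated as a fluorescence artifact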
Apaf1 inh interf: shows fluorescence interference in the Apaf-1 inhibitor assay format. shares compounds with Apaf-1 inh. fluorescence interference counterscreen, Apaf-1 assay format. IC50, µM. 460 tested, under 10 active; call rule not given here
Each line names hits and unclear results; the compound was inactive in the other large screens (follow-up assays come after a bar, where shown). Rows were chosen to be rich in hits. Some 1.4% of all compounds tested hit in one or more screens of this group.

COC(=O)CCC(=O)OC1(C)C(=O)C2=CN(CCc3c[nH]c4ccccc34)C(c3ccc(OC)cc3)=CC2=C(Br)C1=O (configuration not stated)	none (no result: Redox H2O2 prof, SUMO HTRF inh)
CCOC(=O)CCCCCC(=O)Nc1ccc2c(c1)CC(=O)N([C@@H](C)CO)C[C@H](C)[C@@H](CN(C)C(=O)Nc1ccc3c(c1)OCO3)O2	none (no result: Redox H2O2 prof, SUMO HTRF inh, GSTO1 inh)
O=C1C(NS(=O)(=O)c2cccs2)=C(N2CCN(c3cccc(C(F)(F)F)c3)CC2)C(=O)c2ccccc21	Apaf-1 inh 48, GSTO1 inh 48 | GSTO1 confirm inactive | Apaf-1 inh conf2 inactive | Rh110 quench inactive
CCOC(=O)c1ccc(Nc2nc(C)nc3c2nnn3Cc2ccccc2)cc1	none (no result: Redox H2O2 prof)
O=C(O)c1ccc(NC2=C(n3nnc4ccccc43)C(=O)c3ccccc3C2=O)cc1	Apaf-1 inh 73, GSTO1 inh 53 (no result: Redox H2O2 prof) | GSTO1 confirm 61 | Apaf-1 inh conf2 76 | Rh110 quench inactive | Apaf1 inh interf inactive
CCN1CCN(C2=C(NS(=O)(=O)c3ccccc3)C(=O)c3ccccc3C2=O)CC1	Apaf-1 inh 82, GSTO1 inh 49 (no result: Redox H2O2 prof) | GSTO1 confirm 38 | Apaf-1 inh conf2 42 | Rh110 quench inactive | Apaf1 inh interf inactive
CN(C)/C=N/NC(=O)c1ccccc1	none
COc1cccc2c(=O)c3cccc(N)c3[nH]c12	Apaf-1 inh 70, GSTO1 inh 67 | GSTO1 confirm inactive | Apaf-1 inh conf2 inactive | Rh110 quench inactive
CCOC(=O)c1c(NC(=O)CN2C(=O)C(=O)N(CC(C)C)C2=O)sc(C)c1CC	none (no result: Redox H2O2 prof, SUMO HTRF inh)
O=C1CCN(Cc2ccc(O)cc2)CCN1[C@H](CO)c1ccccc1	none (no result: Redox H2O2 prof)
COc1cc(/C=C2/C(=O)N(c3cccc(Br)c3)N=C2C)cc(OC)c1O	Apaf-1 inh 82, GSTO1 inh 42 (no result: Redox H2O2 prof) | GSTO1 confirm inactive | Apaf-1 inh conf2 inactive | Rh110 quench inactive
Oc1ccc(/C=N/Nc2cc(N3CCCC3)nc(N3CCCC3)n2)cc1O	SUMO HTRF inh 63, Apaf-1 inh 60, GSTO1 inh 46 | GSTO1 confirm 79 | Apaf-1 inh conf2 89 | Rh110 quench inactive | Apaf1 inh interf inactive
CC(=O)Oc1ccc(/C=C2/C(=O)N(c3ccccc3)N=C2C)cc1	Apaf-1 inh 91, GSTO1 inh 52 (no result: Redox H2O2 prof) | GSTO1 confirm inactive | Apaf-1 inh conf2 inactive | Rh110 quench inactive
COC(=O)CCC(=O)OC1(C)C(=O)C=C2C=C(C3CC3)N(Cc3ccc(OC)cc3)C=C2C1=O (configuration not stated)	none (no result: Redox H2O2 prof)
COc1ccccc1N(/N=C1\Sc2ccccc2C1=O)C(C)=O	Apaf-1 inh 83, GSTO1 inh 44 (no result: Redox H2O2 prof) | GSTO1 confirm 75 | Apaf-1 inh conf2 73 | Rh110 quench inactive | Apaf1 inh interf inactive
CCOC(=O)c1c(CN(C)C)n(C)c2c(O)c(N=NC(N)=O)c3ccc(Br)cc3c12	Apaf-1 inh 95, GSTO1 inh 49 (no result: Redox H2O2 prof) | GSTO1 confirm inactive | Apaf-1 inh conf2 53 | Rh110 quench inactive | Apaf1 inh interf inactive
O=C(NN=c1c(=O)c2ccccc2c1=O)c1ccccc1	Apaf-1 inh 96, GSTO1 inh 77 | GSTO1 confirm 72 | Apaf-1 inh conf2 98 | Rh110 quench inactive | Apaf1 inh interf inactive
CC(=O)N(C1=C(N)C(=O)c2ccccc2C1=O)c1ccccc1	Apaf-1 inh 67, GSTO1 inh 59 (no result: Redox H2O2 prof) | GSTO1 confirm inactive | Apaf-1 inh conf2 81 | Rh110 quench inactive | Apaf1 inh interf inactive
COc1ccc(CCC(=O)NCCS(=O)(=O)N2CCN(c3ccccc3OC)CC2)cc1	none (no result: Redox H2O2 prof)
O=C1C(NS(=O)(=O)c2ccc(Cl)cc2)=C(N2CCCCC2)C(=O)c2ccccc21	Apaf-1 inh 72, GSTO1 inh 48 | GSTO1 confirm inactive | Apaf-1 inh conf2 42 | Rh110 quench inactive | Apaf1 inh interf inactive
CCOC(=O)c1sc(NC(=O)c2c(CC)noc2C)nc1C	none (no result: Redox H2O2 prof, SUMO HTRF inh, GSTO1 inh)
O=C(O)c1cccc(NC2=C(N3CCOCC3)C(=O)c3ccccc3C2=O)c1	Apaf-1 inh 84, GSTO1 inh 47 (no result: Redox H2O2 prof) | GSTO1 confirm inactive | Apaf-1 inh conf2 81 | Rh110 quench inactive | Apaf1 inh interf inactive
O=C(c1ccco1)[C@@H]1[C@@H]2C(=O)N(c3ccc(Br)cc3)C(=O)[C@@H]2C2c3ccccc3C=CN21 (some centres not stated)	none (no result: Apaf-1 inh, GSTO1 inh)
CCS(=O)(=O)c1cc([N+](=O)[O-])c(Sc2ccccc2NC(C)=O)s1	none (no result: Redox H2O2 prof)
COc1ccc(CCNC(=O)CN2C(=O)NC3(CCCCC3C)C2=O)cc1 (configuration not stated)	none (no result: Redox H2O2 prof, SUMO HTRF inh, GSTO1 inh)
CCN1CCN(C2=C(NS(=O)(=O)c3ccc(Br)cc3)C(=O)c3ccccc3C2=O)CC1	Apaf-1 inh 88, GSTO1 inh 59 (no result: Redox H2O2 prof) | GSTO1 confirm inactive | Apaf-1 inh conf2 46 | Rh110 quench inactive | Apaf1 inh interf inactive
Cc1nc2ccc(NS(=O)(=O)c3ccc(F)c(C)c3)cc2[nH]1	none (no result: Redox H2O2 prof)
O=C1CCN2C=Nc3cccc4ccc1c2c34	SUMO HTRF inh 66, Apaf-1 inh 43, GSTO1 inh 40 | GSTO1 confirm inactive | Apaf-1 inh conf2 inactive | Rh110 quench inactive
COc1cc(/C=C2/C(=O)N(c3ccc(Br)cc3)N=C2C)cc([N+](=O)[O-])c1O	none (no result: Redox H2O2 prof, HKDC1 inh)
COc1ccc(OC)c(S(=O)(=O)N2CCC(C(=O)NC3CCCCCC3)CC2)c1	none (no result: Redox H2O2 prof)
CN1CCN(C2=C(NS(=O)(=O)c3ccccc3)C(=O)c3ccccc3C2=O)CC1	Apaf-1 inh 79, GSTO1 inh 46 (no result: Redox H2O2 prof) | GSTO1 confirm inactive | Apaf-1 inh conf2 45 | Rh110 quench inactive | Apaf1 inh interf inactive
CCOc1ccccc1/C=C/C(=O)N1CCN(C(=O)c2ccco2)CC1	none (no result: Redox H2O2 prof, SUMO HTRF inh, GSTO1 inh)
N#Cc1sc2nc(-c3ccccc3)cc(-c3ccco3)c2c1N	Apaf-1 inh 90, GSTO1 inh 66 | GSTO1 confirm 78 | Apaf-1 inh conf2 inactive | Rh110 quench inactive
CCOc1ccc(CCNC(=O)C(C)N2C(=O)CC(C)(C)Sc3ccccc32)cc1 (configuration not stated)	none (no result: Redox H2O2 prof)
COC(=O)c1c(N)n(CCCN2CCOCC2)c2nc3ccccc3nc12	none
COc1cccc(-c2[nH]nc3c2C(c2ccsc2)C(C#N)=C(N)O3)c1 (configuration not stated)	Apaf-1 inh 60, GSTO1 inh 51 | GSTO1 confirm inactive | Apaf-1 inh conf2 inactive | Rh110 quench inactive
NC1=C(O)C(=O)C(c2ccccc2)O1 (configuration not stated)	none (no result: Redox H2O2 prof)
O=C(COC(=O)CCc1ccc(S(=O)(=O)N2CCOCC2)cc1)NC(=O)NC1CCCCC1	none
